Reference: ChEMBL document CHEMBL1149311, “Synthesis and antitumor activity of methyltriazene prodrugs simultaneously releasing DNA-methylating agents and the antiresistance drug O(6)-benzylguanine” (J Med Chem, 2004)

How the values were obtained:
SF-539 = assay: Antitumor activity against human SF539 cells; assay type: functional; settings: for CC50: read-out: Log LC50 (the source's name) (converted); for TGI: read-out: Log TGI (converted)
Summary of the method: (§1)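 Tested in the NCI in vitro disease-oriented human tumor cell screen. The endpoints are IC50 (molar concentration giving 50% growth inhibition), TGI (total growth inhibition) and LC50 (50% net cell death). The maximal concentration tested was 100 μM. Subpanel values are means of several individual cell lines.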

Hs-578T = assay: Antitumor activity against human HS578T cells; assay type: functional; settings: for GI50 / CC50 / TGI: Homo sapiens, Hs-578T; for CC50: read-out: Log LC50 (the source's name) (converted); for TGI: read-out: Log TGI (converted); summary of the method: as §1
NCI [1] = assay: Antitumor activity against human NCI leukemia cell line panel; assay type: functional, cell-based; settings: for CC50: read-out: LC50 (the source's name); summary of the method: as §1
M14 = assay: Antitumor activity against human M14 cells; assay type: functional; settings: for CC50: read-out: Log LC50 (the source's name) (converted); for TGI: read-out: Log TGI (converted); summary of the method: as §1
SR = assay: Antitumor activity against human SR cells; assay type: functional
Summary of the method: (§2)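 NCI in vitro disease-oriented tumour cell line screen. Read-outs are IC50 (molar concentration giving 50% growth inhibition), TGI (molar concentration giving total inhibition of net growth) and LC50 (molar concentration giving 50% net cell death). The maximal concentration tested was 100 μM.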

U-251 = assay: Antitumor activity against human U251 cells; assay type: functional; settings: for CC50: read-out: Log LC50 (the source's name) (converted); for TGI: read-out: Log TGI (converted); summary of the method: as §2
OVCAR-3 = assay: Antitumor activity against human OVCAR-3 cells; assay type: functional; settings: for TGI: read-out: Log TGI (converted); summary of the method: as §1
SF-268 [2] = assay: Antitumor activity against human SF268 cells; assay type: functional; settings: for CC50: read-out: Log LC50 (the source's name) (converted); for TGI: read-out: Log TGI (converted); summary of the method: as §1
SK-OV-3 = assay: Antitumor activity against human SKOV3 cells; assay type: functional; settings: for CC50: read-out: Log LC50 (the source's name) (converted); for TGI: read-out: Log TGI (converted); summary of the method: as §1
NCI-H23 = assay: Antitumor activity against human NCI-H23 cells; assay type: functional; settings: for TGI: read-out: Log TGI (converted); summary of the method: as §1
NCI-H460 [3] = assay: Antitumor activity against human NCI-H460 cells at 50 uM relative to control; assay type: functional
Summary of the method: (§3)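 Tested in the NCI three-cell-line one-dose primary anticancer prescreen. The read-out is growth as % of untreated control cells (100%) at 50 μM.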

SF-268 [4] = assay: Antitumor activity against human SF268 cells at 50 uM relative to control; assay type: functional; summary of the method: as §3
HCT-116 = assay: Antitumor activity against human HCT116 cells; assay type: functional; settings: for CC50: read-out: Log LC50 (the source's name) (converted); for TGI: read-out: Log TGI (converted); summary of the method: as §1
OVCAR-5 = assay: Antitumor activity against human OVCAR5 cells; assay type: functional; settings: for CC50: read-out: Log LC50 (the source's name) (converted); for TGI: read-out: Log TGI (converted); summary of the method: as §1
NCI [5] = assay: Antitumor activity against human NCI CNS cancer cell line panel; assay type: functional, cell-based; summary of the method: as §1
NCI [6] = assay: Antitumor activity against human NCI colon cancer cell line panel; assay type: functional, cell-based; summary of the method: as §1
MCF7 [7] = assay: Antitumor activity against human MCF7 cells at 50 uM relative to control; assay type: functional; summary of the method: as §3
SK-MEL-28 = assay: Antitumor activity against human SK-MEL-28 cells; assay type: functional; settings: for CC50: read-out: Log LC50 (the source's name) (converted); for TGI: read-out: Log TGI (converted); summary of the method: as §1
K562 = assay: Antitumor activity against human K562 cells; assay type: functional; settings: for CC50: read-out: Log LC50 (the source's name) (converted); for TGI: read-out: Log TGI (converted); summary of the method: as §1
MCF7 [8] = assay: Antitumor activity against human MCF7 cells at 100 uM relative to control; assay type: functional
Summary of the method: (§4)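 NCI three-cell-line one-dose primary anticancer prescreen at 100 µM. Growth is expressed as % of untreated control cells, with the control taken as 100%.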

SF-268 [9] = assay: Antitumor activity against human SF268 cells at 100 uM relative to control; assay type: functional; summary of the method: as §4
NCI-H460 [10] = assay: Antitumor activity against human NCI-H460 cells at 100 uM relative to control; assay type: functional; summary of the method: as §4
Malme-3M = assay: Antitumor activity against human MALME-3M cells; assay type: functional
Summary of the method: (§5)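 Tested in the NCI in vitro disease-oriented tumor cell screen, up to a top concentration of 100 µM. Read-outs: IC50 is the molar concentration giving 50% growth inhibition, TGI the concentration giving total growth inhibition, and LC50 the concentration giving 50% net cell death.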

MOLT-4 = assay: Antitumor activity against human MOLT4 cells; assay type: functional; summary of the method: as §5
SN12C = assay: Antitumor activity against human SN12C cells; assay type: functional; summary of the method: as §5
RXF 393 = assay: Antitumor activity against human RXF393 cells; assay type: functional; summary of the method: as §5
HCC 2998 = assay: Antitumor activity against human HCC2998 cells; assay type: functional; summary of the method: as §5
HT-29 = assay: Antitumor activity against human HT29 cells; assay type: functional; summary of the method: as §5
ACHN = assay: Antitumor activity against human ACHN cells; assay type: functional; summary of the method: as §5
CCRF-CEM = assay: Antitumor activity against human CCRF-CEM cells; assay type: functional; summary of the method: as §5
NCI-H522 = assay: Antitumor activity against human NCI-H522 cells; assay type: functional; summary of the method: as §5
NCI-H226 = assay: Antitumor activity against human NCI-H226 cells; assay type: functional; summary of the method: as §5
[11] = Antitumor activity against human NCI/ADR RES cells; assay type: functional; summary of the method: as §5
A498 = assay: Antitumor activity against human A498 cells; assay type: functional; summary of the method: as §5
[12] = read-out: Log LC50 (the source's name) (converted)
[13] = read-out: LC50 (the source's name)

CN(/N=N/c1nc(OCc2ccccc2)c2nc[nH]c2n1)C(=O)Oc1ccc([N+](=O)[O-])cc1
GI50 (SF-539): 9.77 µM
CC50 (SF-539): > 50.1 µM
TGI (SF-539): 28.8 µM
GI50 (Hs-578T): 8.71 µM
CC50 (Hs-578T): > 50.1 µM
TGI (Hs-578T): 29.5 µM
IC50 (NCI [1]): 14 µM
TGI (NCI [1]): 50 µM
CC50 (NCI [1]): 50 µM
GI50 (M14): 8.91 µM
CC50 (M14): 38 µM
TGI (M14): 18.2 µM
GI50 (SR): 26.3 µM
CC50 (SR; [12]): > 50.1 µM
TGI (SR; read-out: Log TGI (converted)): > 50.1 µM
GI50 (U-251): 7.59 µM
CC50 (U-251): 31.6 µM
TGI (U-251): 15.1 µM
GI50 (OVCAR-3): 9.55 µM
LC50 (OVCAR-3): > 50.1 µM
TGI (OVCAR-3): 24.5 µM
GI50 (SF-268 [2]): 9.33 µM
CC50 (SF-268 [2]): > 50.1 µM
TGI (SF-268 [2]): 29.5 µM
GI50 (SK-OV-3): 10.5 µM
CC50 (SK-OV-3): > 50.1 µM
TGI (SK-OV-3): 28.8 µM
GI50 (NCI-H23): 8.51 µM
LC50 (50% net cell kill) (NCI-H23): 32.4 µM
TGI (NCI-H23): 16.2 µM
Activity (NCI-H460 [3]): 0%
Activity (SF-268 [4]): 4%
GI50 (HCT-116): 8.71 µM
CC50 (HCT-116): 29.5 µM
TGI (HCT-116): 15.8 µM
GI50 (OVCAR-5): 11.5 µM
CC50 (OVCAR-5): > 50.1 µM
TGI (OVCAR-5): > 50.1 µM
IC50 (NCI [5]): 9 µM
TGI (NCI [5]): 30 µM
CC50 (NCI [5]; [13]): 47 µM
IC50 (NCI [6]): 9 µM
TGI (NCI [6]): 21 µM
CC50 (NCI [6]; [13]): 43 µM
Activity (MCF7 [7]): 1%
GI50 (SK-MEL-28): 12.3 µM
CC50 (SK-MEL-28): > 50.1 µM
TGI (SK-MEL-28): > 50.1 µM
GI50 (K562): 12 µM
CC50 (K562): > 50.1 µM
TGI (K562): > 50.1 µM

CN(/N=N/c1nc(OCc2ccccc2)c2nc[nH]c2n1)C(=O)N(C)/N=N/c1nc(OCc2ccccc2)c2nc[nH]c2n1
GI50 (SF-539): 38 µM
CC50 (SF-539): > 100 µM
TGI (SF-539): > 100 µM
pKP (Hs-578T): >4
GI50 (Hs-578T): 25.1 µM
CC50 (Hs-578T): > 100 µM
TGI (Hs-578T): 85.1 µM
Activity (MCF7 [8]): 74%
IC50 (NCI [1]): 55 µM
TGI (NCI [1]): > 100 µM
CC50 (NCI [1]): > 100 µM
GI50 (M14): 70.8 µM
CC50 (M14): > 100 µM
TGI (M14): > 100 µM
Activity (SF-268 [9]): 46%
Activity (NCI-H460 [10]): 58%
GI50 (U-251): 50.1 µM
CC50 (U-251): > 100 µM
TGI (U-251): > 100 µM
GI50 (OVCAR-3): 34.7 µM
LC50 (OVCAR-3): > 100 µM
TGI (OVCAR-3): > 100 µM
GI50 (SF-268 [2]): 47.9 µM
CC50 (SF-268 [2]): > 100 µM
TGI (SF-268 [2]): > 100 µM
GI50 (Malme-3M): 40.7 µM
CC50 (Malme-3M; [12]): > 100 µM
TGI (Malme-3M; read-out: Log TGI (converted)): > 100 µM
GI50 (MOLT-4): 53.7 µM
CC50 (MOLT-4; [12]): > 100 µM
TGI (MOLT-4; read-out: Log TGI (converted)): > 100 µM
GI50 (SN12C): 56.2 µM
CC50 (SN12C; [12]): > 100 µM
TGI (SN12C; read-out: Log TGI (converted)): > 100 µM
GI50 (RXF 393): 79.4 µM
CC50 (RXF 393; [12]): > 100 µM
TGI (RXF 393; read-out: Log TGI (converted)): > 100 µM
GI50 (SK-OV-3): 41.7 µM
CC50 (SK-OV-3): > 100 µM
TGI (SK-OV-3): > 100 µM
GI50 (HCC 2998): 19.5 µM
CC50 (HCC 2998; [12]): > 100 µM
TGI (HCC 2998; read-out: Log TGI (converted)): 81.3 µM
GI50 (HT-29): 60.3 µM
CC50 (HT-29; [12]): > 100 µM
TGI (HT-29; read-out: Log TGI (converted)): > 100 µM
GI50 (NCI-H23): 34.7 µM
LC50 (50% net cell kill) (NCI-H23): > 100 µM
TGI (NCI-H23): > 100 µM
GI50 (ACHN): 31.6 µM
CC50 (ACHN; [12]): > 100 µM
TGI (ACHN; read-out: Log TGI (converted)): > 100 µM
GI50 (HCT-116): 35.5 µM
CC50 (HCT-116): > 100 µM
TGI (HCT-116): > 100 µM
GI50 (CCRF-CEM): 50.1 µM
CC50 (CCRF-CEM; [12]): > 100 µM
TGI (CCRF-CEM; read-out: Log TGI (converted)): > 100 µM
GI50 (OVCAR-5): 63.1 µM
CC50 (OVCAR-5): > 100 µM
TGI (OVCAR-5): > 100 µM
GI50 (NCI-H522): 39.8 µM
CC50 (NCI-H522; [12]): > 100 µM
TGI (NCI-H522; read-out: Log TGI (converted)): > 100 µM
IC50 (NCI [5]): 55 µM
TGI (NCI [5]): > 100 µM
GI50 (NCI-H226): 38.9 µM
CC50 (NCI-H226; [12]): > 100 µM
TGI (NCI-H226; read-out: Log TGI (converted)): > 100 µM
GI50 [11]: 46.8 µM
CC50 [11, 12]: > 100 µM
TGI ([11]; read-out: Log TGI (converted)): > 100 µM
IC50 (NCI [6]): 45 µM
TGI (NCI [6]): > 100 µM
GI50 (A498): 19.5 µM
CC50 (A498; [12]): > 100 µM
TGI (A498; read-out: Log TGI (converted)): 53.7 µM
GI50 (SK-MEL-28): > 100 µM
CC50 (SK-MEL-28): > 100 µM
TGI (SK-MEL-28): > 100 µM
GI50 (K562): 75.9 µM
CC50 (K562): > 100 µM
TGI (K562): > 100 µM
